According to ChEMBL document CHEMBL5236609, “Optimization of 1,2,4-Triazole-3-thiones toward Broad-Spectrum Metallo-β-lactamase Inhibitors Showing Potent Synergistic Activity on VIM- and NDM-1-Producing Clinical Isolates” (J Med Chem, 2022):
The source made the active and inactive calls. The rule behind the calls is not given here.

How the values were obtained:
[1] = tested on: Klebsiella pneumoniae; experiment: Antimicrobial activity against blaVIM-4-producing multidrug-resistant Klebsiella pneumoniae VA-416/02 clinical isolate assessed as meropenem MIC at 32 ug/ml by broth microdilution method (reference value: […] ug/ml); type: functional; conditions: dose 32 µg/ml
Method in brief: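 Inoculum was 5×10^4 CFU/well. Each inhibitor was present at a fixed 32 μg/mL, and MICs were also taken without inhibitor.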

[2] = Cytotoxicity against human HeLa cells assessed as LDH release incubated for 24 hrs by membrane integrity assay; type: toxicity, cell-based
Method in brief: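 HeLa cells (20,000/well) exposed to compound up to 250 μM for 24 h at 37 °C, 5% CO2 in DMEM with 10% FBS, 4.5 mg/mL glucose and 2 mM L-glutamine. LDH release expressed as % of Triton X-100 maximum lysis; IC50 is the concentration giving 50% cytotoxicity.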

[3] = Chelation of Zn(II) in bacterial NDM-1 (unknown origin) by isothermal calorimetric assay
[4] = Chelation of Zn(II) in bacterial VIM-2 (unknown origin) by isothermal calorimetric assay
Method in brief: (§1)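 ITC at 25 °C. VIM-2 at 19 μM in 10 mM HEPES-NaOH, 0.15 M NaCl, pH 7.5 with DMSO matched to 1%, titrated with compound at 200 μM: one 0.5 μL injection, then 19 × 2 μL at 150 s intervals. Buffer dilution heats subtracted. Nonlinear fit gives n, Ka and ΔH°; values regarded as apparent.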

[5] = tested on: Bacteria; experiment: Inhibition of bacterial IMP-1 (unknown origin) expressed in Escherichia coli EXPRESS BL21(DE3) assessed as inhibition constant by measuring rate of substrate hydrolysis at 100 uM by UV-visible spectrophotometry relative to control
Method in brief: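 Reporter-substrate assay with purified MBL (1–70 nM final) in 50 mM HEPES pH 7.5 at 30 °C. […] Inhibitor 0.5–1000 μM final. Ki derived from the v0/vi vs [I] slope assuming competitive inhibition, or from a Dixon plot. Ki given when inhibition >70%, otherwise % inhibition at 100 μM. Triplicate.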

[6] = Binding affinity to Zn(II) assessed as dissociation constant by isothermal calorimetric assay
[7] = biological target: T1, Aminopeptidase N (Sus scrofa) (UniProt P15145); experiment: Inhibition of porcine APN using fluorogenic substrate H-Leu-AMC measured for 1 h rat 100 uM relative to control
T1 sequence (whole entry): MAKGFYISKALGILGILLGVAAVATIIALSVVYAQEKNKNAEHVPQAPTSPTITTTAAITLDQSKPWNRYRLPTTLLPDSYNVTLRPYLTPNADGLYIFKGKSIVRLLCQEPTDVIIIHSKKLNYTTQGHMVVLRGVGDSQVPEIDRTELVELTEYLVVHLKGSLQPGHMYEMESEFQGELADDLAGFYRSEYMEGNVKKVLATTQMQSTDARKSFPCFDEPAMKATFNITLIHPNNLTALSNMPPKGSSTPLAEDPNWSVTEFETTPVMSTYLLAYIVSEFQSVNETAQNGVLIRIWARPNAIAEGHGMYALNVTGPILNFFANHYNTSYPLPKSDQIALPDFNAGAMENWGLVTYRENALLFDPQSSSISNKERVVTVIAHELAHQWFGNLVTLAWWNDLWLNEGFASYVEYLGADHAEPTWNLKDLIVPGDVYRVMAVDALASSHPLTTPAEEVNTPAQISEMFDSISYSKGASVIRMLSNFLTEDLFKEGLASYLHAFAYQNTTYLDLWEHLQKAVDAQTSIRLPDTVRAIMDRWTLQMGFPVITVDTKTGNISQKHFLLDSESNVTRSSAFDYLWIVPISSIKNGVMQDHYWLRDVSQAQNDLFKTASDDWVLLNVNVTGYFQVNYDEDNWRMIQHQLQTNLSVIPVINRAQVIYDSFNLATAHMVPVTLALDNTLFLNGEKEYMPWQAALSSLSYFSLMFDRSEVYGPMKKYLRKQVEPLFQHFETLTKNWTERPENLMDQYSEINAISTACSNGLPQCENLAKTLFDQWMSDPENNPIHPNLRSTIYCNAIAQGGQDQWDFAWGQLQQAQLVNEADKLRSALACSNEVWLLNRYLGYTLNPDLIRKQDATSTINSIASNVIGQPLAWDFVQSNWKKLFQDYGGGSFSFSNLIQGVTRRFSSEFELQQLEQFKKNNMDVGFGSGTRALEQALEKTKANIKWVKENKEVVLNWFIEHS

[8] = Binding affinity to Zn(II) assessed as change in enthalpy by isothermal calorimetric assay
[9] = tested on: Bacteria; experiment: Inhibition of bacterial VIM-2 (unknown origin) assessed as Zn(II) content in protein at >5 uM by overnight equilibrium dialysis
Method in brief: (§2)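 VIM-2 or NDM-1 (3 μM final) in 50 mM HEPES pH 7.5 mixed with compound at 0–48 μM. Incubated 1 h on ice, then dialysed overnight at 4 °C against 50 mM HEPES pH 7.5. Zn(II) content measured by atomic absorption at 213.86 nm against a zinc standard curve. Each point averages three samples.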

[10] = tested on: Bacteria; experiment: Inhibition of bacterial VIM-2 (unknown origin) assessed as decrease in Zn(II) content in protein at 50 uM by native MS analysis
Method in brief: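 Purified VIM-2 or NDM-1 was given 2 mM TCEP and 2 equiv ZnCl2, incubated 1 h, and dialysed overnight into 100 mM ammonium acetate pH 7.5. Enzyme at 10 μM was then incubated 5 min with 50 μM compound. Positive-mode nanoESI on an Orbitrap, scanning m/z 1000–4000. Species assigned from deconvoluted masses.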

[11] = tested on: Bacteria; experiment: Inhibition of bacterial NDM-1 (unknown origin) assessed as Zn(II) content in protein at 48 uM at 48 uM by overnight equilibrium dialysis; method in brief: as §2
[12] = tested on: Klebsiella pneumoniae; experiment: Antimicrobial activity against blaVIM-1-producing multidrug-resistant Klebsiella pneumoniae 7023 clinical isolate assessed as meropenem MIC using cation-adjusted Mueller-Hinton broth at 16 ug/ml by broth microdilution method (reference value: […] ug/ml); type: functional; conditions: dose 16 µg/ml
Method in brief: (§3)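 Checkerboard broth microdilution in cation-supplemented Mueller–Hinton broth, inoculum 5×10^4 CFU/well, per CLSI. […] The average fractional inhibitory concentration index was computed from the checkerboard.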

[13] = tested on: Escherichia coli; experiment: Antimicrobial activity against blaNDM-1-producing multidrug-resistant Escherichia coli SI-004 clinical isolate assessed as meropenem MIC using cation-adjusted Mueller-Hinton broth at 1 ug/ml by broth microdilution method (reference value: 64 ug/ml); type: functional; conditions: dose 1 µg/ml; method in brief: as §3
[14] = tested on: Klebsiella pneumoniae; experiment: Antimicrobial activity against blaVIM-1-producing multidrug-resistant Klebsiella pneumoniae 7023 clinical isolate assessed as meropenem MIC using cation-adjusted Mueller-Hinton broth at 0.5 ug/ml by broth microdilution method (reference value: […] ug/ml); type: functional; conditions: dose 0.5 µg/ml; method in brief: as §3
[15] = tested on: Bacteria; experiment: Binding affinity to bacterial VIM-2 (unknown origin) assessed as change in entropy by isothermal calorimetric assay; method in brief: as §1
[16] = tested on: Escherichia coli; experiment: Antimicrobial activity against blaNDM-1-producing multidrug-resistant Escherichia coli SI-004 clinical isolate assessed as meropenem MIC using cation-adjusted Mueller-Hinton broth at 0.5 ug/ml by broth microdilution method (reference value: 64 ug/ml); type: functional; conditions: dose 0.5 µg/ml; method in brief: as §3

Compound | MIC [1] [µg/mL] | CC50 at 24 h [2] [µM] | Activity [3] | Activity [4] | inhibition [5] [%] | Kd [6] [µM] | inhibition [7] [%] | deltaH [8] [kcal/mol] | inhibition [9] | inhibition [10] | Activity [11] [equiv] | MIC [12] [µg/mL] | MIC [13] [µg/mL] | MIC [14] [µg/mL] | TdeltaS [15] [kcal/mol] | MIC [16] [µg/mL]
O=C(O)[C@H](CCCn1c(-c2ccc3ccccc3c2)n[nH]c1=S)N(Cc1c[nH]cn1)Cc1c[nH]cn1 | 0.03 | – | – | – | – | – | – | – | – | – | – | – | – | – | – | –
O=C(O)[C@H](CCn1c(-c2ccccc2)n[nH]c1=S)N(Cc1c[nH]cn1)Cc1c[nH]cn1 | 0.03 | > 250 | – | – | – | – | – | – | – | – | – | – | – | – | – | –
O=C(O)[C@H](CCCn1c(-c2ccccc2)n[nH]c1=S)N(Cc1ccccn1)Cc1ccccn1 | 0.03 | – | inactive | inactive | < 30 | 0.01 | 30 | 6 | Active | Active | 1.09 | – | – | – | – | –
O=C(O)[C@H](CCCn1c(-c2ccccc2)n[nH]c1=S)N(Cc1c[nH]cn1)Cc1c[nH]cn1 | 0.03 | > 250 | Active | Active | 40 | 0.01 | – | 5 | – | Active | 1.09 | 0.06 | 64 | 16 | -1.4 | 64
Cc1[nH]cnc1CN(Cc1c[nH]cn1)[C@@H](CCCn1c(-c2ccccc2)n[nH]c1=S)C(=O)O | 0.03 | 105 | – | – | – | – | 58 | – | – | – | – | – | – | – | – | –
